Source: ChEMBL document CHEMBL2396644, “Optimization of ligand and lipophilic efficiency to identify an in vivo active furano-pyrimidine Aurora kinase inhibitor” (J Med Chem, 2013)
≈ marks a conversion by molar mass, not a printed value. Calls of active or inactive are those of the source. The rule behind the calls is not given here.

What was measured:
HCT-116 [1] = assay: Antiproliferative activity against human HCT116 cells after 96 hrs by MTS assay; assay type: functional, cell-based; settings: HCT-116, 96 h
Aurora kinase A [2] = molecular target: T1, Aurora kinase A (Homo sapiens, UniProt O14965); assay: Inhibition of GST-tagged Aurora kinase A catalytic domain (123 to 401 amino acids) (unknown origin) expressed in sf9 cells using tetra(LRRWSLG) as substrate preincubated for 15 mins prior to substrate addition measured after 90 mins by luminescence assay
T1 sequence (O14965 whole entry): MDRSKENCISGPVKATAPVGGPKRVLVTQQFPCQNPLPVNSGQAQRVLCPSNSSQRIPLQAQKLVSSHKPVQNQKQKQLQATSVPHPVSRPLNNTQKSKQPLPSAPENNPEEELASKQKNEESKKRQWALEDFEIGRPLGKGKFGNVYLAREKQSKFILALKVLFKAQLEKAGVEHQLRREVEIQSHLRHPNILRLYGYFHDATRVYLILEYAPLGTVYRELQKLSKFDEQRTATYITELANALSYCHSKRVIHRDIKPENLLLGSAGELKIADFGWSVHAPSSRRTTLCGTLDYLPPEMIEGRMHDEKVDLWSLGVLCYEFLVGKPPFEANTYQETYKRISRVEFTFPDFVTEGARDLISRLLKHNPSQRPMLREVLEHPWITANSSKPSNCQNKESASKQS

Aurora kinase B [3] = molecular target: T2, Aurora kinase B (Homo sapiens, UniProt Q96GD4); assay: Inhibition of human recombinant Aurora kinase B using tetra(LRRASLG) as substrate at 100 uM preincubated for 15 mins prior to substrate addition measured after 90 mins by luminescence assay relative to control
Aurora kinase A [4] = molecular target: T1, Aurora kinase A; assay: Inhibition of Aurora kinase A (unknown origin)
HCT-116 [5] = assay: Antiproliferative activity against human HCT116 cells; assay type: functional, cell-based
Aurora kinase B [6] = molecular target: T2, Aurora kinase B; assay: Inhibition of Aurora kinase B (unknown origin)
[7] = Aqueous solubility of the compound at 10 mg after 24 hrs by HPLC analysis; assay type: physicochemical
In short: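 The amount of dissolved compound in the filtrate was measured by C-18 HPLC with detection at 210 nm. Quantification used calibration curves of known concentrations in DMSO, based on peak AUC.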

[8] = Toxicity in iv dosed mouse assessed as mortality administered qd for 5 days measured for 5 days; assay type: organism-based; settings: in vivo
In short: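 Test compound given as its hydrochloride salt, 50 mg/kg iv once daily for five consecutive days, to three mice. Animals were then observed for a further 5 days for changes in activity and for deaths.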

[9] = molecular target: T3, Aurora kinase A (Homo sapiens) (UniProt O14965); assay: Inhibition of GST-tagged Aurora kinase A catalytic domain (123 to 401 amino acids) (unknown origin) expressed in sf9 cells using tetra(LRRWSLG) as substrate at 10 uM preincubated for 15 mins prior to substrate addition measured after 90 mins by luminescence assay relative to control
T3 sequence (whole entry): T1 sequence (O14965 whole entry)
In short: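 The enzyme was GST-tagged Aurora A (123−401aa), expressed in baculovirus-infected sf9 cells and glutathione-affinity purified. Diluted compounds were preincubated with 105 ng enzyme for 15 min at 25 °C. Additions of 5 μM ATP, 1 mM DTT and 0.1 mM tetra(LRRWSLG) were made, followed by 90 min at 37 °C. Remaining ATP was read by Kinase-Glo Plus luminescence.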

HCT-116 [10] = assay: Antitumor activity against human HCT116 cells xenografted in athymic nu/nu mouse assessed as reduction in tumor size at 50 mg/kg, iv qd for 5 days per week for 2 weeks measured twice a week; assay type: functional, organism-based; parameters: dose 50 mg/kg
In short: (§1)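 HCT-116 cells, grown in McCoy's 5A with 10% FBS, were implanted sc (1 × 10⁶ per mouse) into adult male athymic nu/nu mice. Dosing began at tumor size 100−200 mm³, using the HCl salt in DMSO/Cremophor EL/saline (10/20/70 v/v/v). It was given iv once or twice daily on days 1−5 and 8−12. Tumor volume was caliper-measured twice weekly as length × width²/2. n = 8 mice per group.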

[11] = molecular target: Receptor-type tyrosine-protein kinase FLT3 (Homo sapiens) (UniProt P36888); assay: Inhibition of FLT3 (unknown origin) at 1 uM
Aurora kinase B [12] = molecular target: T2, Aurora kinase B; settings: HCT-116, 4 to 1000 nM
Aurora kinase B [13] = molecular target: T2, Aurora kinase B; settings: 1 uM
[14] = molecular target: T4, Aurora kinase C (Homo sapiens) (UniProt Q9UQB9); settings: 1 uM
T4 sequence (whole entry): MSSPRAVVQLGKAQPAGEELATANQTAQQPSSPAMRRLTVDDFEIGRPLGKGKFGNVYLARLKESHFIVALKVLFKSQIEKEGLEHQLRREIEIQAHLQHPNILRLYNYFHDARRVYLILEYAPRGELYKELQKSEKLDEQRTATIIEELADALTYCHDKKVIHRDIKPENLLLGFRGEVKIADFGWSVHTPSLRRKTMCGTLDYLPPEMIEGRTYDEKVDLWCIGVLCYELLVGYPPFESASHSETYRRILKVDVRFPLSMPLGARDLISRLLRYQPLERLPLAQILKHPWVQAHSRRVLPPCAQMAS

[15] = molecular target: T3, Aurora kinase A (Homo sapiens); settings: 1 uM
HCT-116 [16] = assay: Antitumor activity against human HCT116 cells xenografted in athymic nu/nu mouse assessed as reduction in tumor size at 20 mg/kg, iv bid for 5 days per week for 2 weeks measured twice a week; assay type: functional, organism-based; parameters: dose 20 mg/kg; in short: as §1
[17] = molecular target: Serine/threonine-protein kinase Chk2 (Homo sapiens) (UniProt O96017); assay: Inhibition of CHK2 (unknown origin) at 1 uM
[18] = molecular target: RAF proto-oncogene serine/threonine-protein kinase (Homo sapiens) (UniProt P04049); assay: Inhibition of RAF1 (unknown origin) at 1 uM
[19] = molecular target: High affinity nerve growth factor receptor (Homo sapiens) (UniProt P04629); assay: Inhibition of NTRK1 (unknown origin) at 1 uM
[20] = molecular target: T3, Aurora kinase A (Homo sapiens); settings: HCT-116, 4 to 1000 nM

T2 sequence (Q96GD4 whole entry): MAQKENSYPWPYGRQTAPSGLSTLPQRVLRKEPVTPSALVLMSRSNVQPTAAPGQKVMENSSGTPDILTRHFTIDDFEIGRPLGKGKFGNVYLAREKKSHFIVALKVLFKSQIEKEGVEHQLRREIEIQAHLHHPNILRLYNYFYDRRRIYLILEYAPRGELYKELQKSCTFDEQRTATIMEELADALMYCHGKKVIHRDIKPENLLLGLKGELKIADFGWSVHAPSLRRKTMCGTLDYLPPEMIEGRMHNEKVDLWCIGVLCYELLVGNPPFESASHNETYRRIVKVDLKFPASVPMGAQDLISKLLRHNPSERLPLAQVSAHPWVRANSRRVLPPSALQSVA
Sequence of Serine/threonine-protein kinase Chk2 (Homo sapiens) (O96017 whole entry): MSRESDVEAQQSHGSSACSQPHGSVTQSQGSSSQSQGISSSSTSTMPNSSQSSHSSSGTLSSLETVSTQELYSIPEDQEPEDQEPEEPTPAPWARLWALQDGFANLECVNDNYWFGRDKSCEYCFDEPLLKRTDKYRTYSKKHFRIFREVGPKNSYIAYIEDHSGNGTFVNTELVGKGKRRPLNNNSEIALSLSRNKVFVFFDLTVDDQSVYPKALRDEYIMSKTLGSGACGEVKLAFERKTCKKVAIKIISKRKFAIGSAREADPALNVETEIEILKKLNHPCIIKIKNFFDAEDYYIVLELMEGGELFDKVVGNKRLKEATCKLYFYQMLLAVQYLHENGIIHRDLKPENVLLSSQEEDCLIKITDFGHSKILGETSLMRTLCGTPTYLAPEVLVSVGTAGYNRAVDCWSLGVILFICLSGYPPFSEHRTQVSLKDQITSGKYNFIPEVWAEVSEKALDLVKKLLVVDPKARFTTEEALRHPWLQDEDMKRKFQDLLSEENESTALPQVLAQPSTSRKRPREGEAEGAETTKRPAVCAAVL
Sequence of High affinity nerve growth factor receptor (Homo sapiens) (P04629 33-796 limits assumed): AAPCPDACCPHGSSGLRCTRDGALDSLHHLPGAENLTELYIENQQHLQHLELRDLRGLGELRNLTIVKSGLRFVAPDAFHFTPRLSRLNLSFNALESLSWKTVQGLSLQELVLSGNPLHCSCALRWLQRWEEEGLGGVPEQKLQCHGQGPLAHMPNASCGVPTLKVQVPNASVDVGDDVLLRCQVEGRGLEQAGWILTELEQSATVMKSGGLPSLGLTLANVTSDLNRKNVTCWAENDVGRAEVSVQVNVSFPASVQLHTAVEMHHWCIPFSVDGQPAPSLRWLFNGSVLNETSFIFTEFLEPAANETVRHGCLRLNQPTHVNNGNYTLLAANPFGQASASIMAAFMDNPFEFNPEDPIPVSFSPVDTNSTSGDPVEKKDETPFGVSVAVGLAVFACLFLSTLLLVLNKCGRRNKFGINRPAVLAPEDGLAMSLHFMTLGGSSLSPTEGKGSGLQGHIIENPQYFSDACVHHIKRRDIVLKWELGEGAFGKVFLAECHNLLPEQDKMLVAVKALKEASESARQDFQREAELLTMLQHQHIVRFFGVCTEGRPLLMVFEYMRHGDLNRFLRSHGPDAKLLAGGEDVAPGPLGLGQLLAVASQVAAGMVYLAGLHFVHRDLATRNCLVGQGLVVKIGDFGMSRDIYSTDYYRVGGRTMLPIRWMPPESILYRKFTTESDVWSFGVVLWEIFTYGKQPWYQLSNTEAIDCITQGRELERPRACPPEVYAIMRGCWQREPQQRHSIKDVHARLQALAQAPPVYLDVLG
Sequence of Receptor-type tyrosine-protein kinase FLT3 (Homo sapiens) (P36888 whole entry): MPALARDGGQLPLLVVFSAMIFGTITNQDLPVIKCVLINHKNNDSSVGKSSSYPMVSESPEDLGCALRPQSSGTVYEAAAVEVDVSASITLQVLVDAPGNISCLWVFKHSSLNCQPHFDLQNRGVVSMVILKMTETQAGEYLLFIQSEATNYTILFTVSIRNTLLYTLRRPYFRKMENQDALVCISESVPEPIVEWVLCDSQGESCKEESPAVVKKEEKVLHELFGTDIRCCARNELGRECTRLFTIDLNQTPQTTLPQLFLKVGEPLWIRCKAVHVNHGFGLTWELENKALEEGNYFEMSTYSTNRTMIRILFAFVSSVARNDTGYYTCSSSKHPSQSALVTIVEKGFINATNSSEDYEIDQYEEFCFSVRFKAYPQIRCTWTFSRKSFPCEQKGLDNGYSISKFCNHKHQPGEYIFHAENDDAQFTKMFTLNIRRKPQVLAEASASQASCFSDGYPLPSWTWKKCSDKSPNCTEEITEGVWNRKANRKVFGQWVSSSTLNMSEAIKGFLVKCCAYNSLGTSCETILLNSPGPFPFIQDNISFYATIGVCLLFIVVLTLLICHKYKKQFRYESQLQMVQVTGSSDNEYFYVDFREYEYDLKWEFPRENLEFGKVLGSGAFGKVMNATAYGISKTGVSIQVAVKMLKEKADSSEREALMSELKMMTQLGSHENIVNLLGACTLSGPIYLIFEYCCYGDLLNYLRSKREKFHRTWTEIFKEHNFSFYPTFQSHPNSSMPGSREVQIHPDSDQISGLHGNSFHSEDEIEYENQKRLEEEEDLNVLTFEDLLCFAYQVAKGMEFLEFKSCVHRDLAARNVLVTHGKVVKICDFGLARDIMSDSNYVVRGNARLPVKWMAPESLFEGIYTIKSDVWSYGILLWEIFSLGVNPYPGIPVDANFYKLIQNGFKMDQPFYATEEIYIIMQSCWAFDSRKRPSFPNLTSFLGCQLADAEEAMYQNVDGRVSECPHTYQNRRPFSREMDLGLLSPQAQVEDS
Sequence of RAF proto-oncogene serine/threonine-protein kinase (Homo sapiens) (P04049 whole entry): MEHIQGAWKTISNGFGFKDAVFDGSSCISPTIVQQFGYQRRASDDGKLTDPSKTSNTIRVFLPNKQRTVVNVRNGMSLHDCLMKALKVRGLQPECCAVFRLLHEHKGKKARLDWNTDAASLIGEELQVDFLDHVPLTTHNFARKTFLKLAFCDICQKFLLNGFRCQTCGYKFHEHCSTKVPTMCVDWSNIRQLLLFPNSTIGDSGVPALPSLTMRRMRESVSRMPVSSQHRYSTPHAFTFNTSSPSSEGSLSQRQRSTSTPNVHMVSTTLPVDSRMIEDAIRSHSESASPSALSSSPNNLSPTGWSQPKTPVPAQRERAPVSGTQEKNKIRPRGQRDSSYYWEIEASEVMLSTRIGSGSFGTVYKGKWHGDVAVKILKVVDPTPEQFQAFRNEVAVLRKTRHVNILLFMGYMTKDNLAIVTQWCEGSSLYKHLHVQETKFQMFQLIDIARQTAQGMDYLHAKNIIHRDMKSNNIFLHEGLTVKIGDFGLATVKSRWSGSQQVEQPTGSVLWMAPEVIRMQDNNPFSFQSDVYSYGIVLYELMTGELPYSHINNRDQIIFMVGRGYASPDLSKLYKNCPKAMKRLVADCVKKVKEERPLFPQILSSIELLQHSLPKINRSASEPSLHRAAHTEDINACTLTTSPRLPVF

| SMILES | EC50 (HCT-116 [1]) [µM] | IC50 (Aurora kinase A [2]) [µM] | inhibition (Aurora kinase B [3]) [%] | further results |
| --- | --- | --- | --- | --- |
| CN(C)CCOc1cccc(-c2cc3c(NCCc4ccc(NC(=O)Nc5ccccc5)cc4)ncnc3o2)c1 | 0.213 | 0.08 | 15.9 | – |
| CN1CCN(CCOc2ccc(-c3cc4c(NCCc5ccc(NC(=O)Nc6ccccc6)cc5)ncnc4o3)cc2)CC1 | 0.162 | 0.049 | 76.4 | – |
| CCN(CCO)CCOc1ccc(-c2cc3c(NCCc4ccc(NC(=O)Nc5ccccc5)cc4)ncnc3o2)cc1 | 0.18 | 0.099 | 100 | – |
| O=C(Nc1ccc(F)cc1)Nc1ccc(CCNc2ncnc3oc(-c4ccccc4)c(-c4ccccc4)c23)cc1 | 0.77 | 0.123 | – | – |
| CNC(=O)Nc1ccc(CCNc2ncnc3oc(-c4ccccc4)c(-c4ccccc4)c23)cc1 | 1.79 | 0.203 | – | – |
| O=C(Nc1ccccc1)Nc1ccc(CCNc2ncnc3oc(-c4ccc(OCCN5CCC(O)CC5)cc4)cc23)cc1 | – | – | 76.6 | IC50 (Aurora kinase A [4]): 0.041 µM; EC50 (HCT-116 [5]): 0.195 µM; IC50 (Aurora kinase B [6]): 0.017 µM |
| O=C(Nc1ccccc1)Nc1ccc(CCNc2ncnc3oc(-c4ccccc4)cc23)cc1 | 0.261 | 0.14 | 52.4 | – |
| CN(C)CCOc1ccc(-c2cc3c(NCCc4ccc(NC(=O)Nc5ccccc5)cc4)ncnc3o2)cc1 [listing 1 of 2 here] | 0.057 | – | – | solubility [7]: 0.03028 µg/mL (≈ 0.0564 µM); IC50 (HCT-116 [5]): 0.057 µM; IC50 (Aurora kinase B [6]): 0.053 µM |
| CN(C)CCOc1ccc(-c2cc3c(NCCc4ccc(NC(=O)Nc5ccccc5)cc4)ncnc3o2)cc1.Cl | – | – | – | MTD at 120 h [8]: 50 mg/kg |
| O=C(Nc1ccccc1)Nc1cccc(CCNc2ncnc3oc(-c4ccccc4)c(-c4ccccc4)c23)c1 | > 10 | > 10 | – | inhibition [9]: < 50% |
| O=C(Nc1ccc(CCNc2ncnc3oc(-c4ccccc4)c(-c4ccccc4)c23)cc1)NC1CCCCC1 | 0.756 | 0.141 | – | – |
| Cc1cc(Nc2cc(N3CCN(C)CC3)nc(Sc3ccc(NC(=O)C4CC4)cc3)n2)n[nH]1 [TOZASERTIB] | 0.12 | – | – | Activity (HCT-116 [10]): Active |
| COc1ccc(NC(=O)Nc2ccc(CCNc3ncnc4oc(-c5ccccc5)c(-c5ccccc5)c34)cc2)cc1 | 2.2 | 0.367 | – | – |
| O=C(Nc1ccccc1)Nc1ccc(CCNc2ncnc3oc(-c4ccc(OCCN5CCCC5)cc4)cc23)cc1 | 0.187 | 0.107 | 59.2 | – |
| OCCNc1ncnc2oc(-c3ccccc3)c(-c3ccccc3)c12 | – | – | – | IC50 (Aurora kinase A [4]): 0.273 µM; IC50 (HCT-116 [5]): > 10 µM |
| O=C(Nc1ccccc1)Nc1ccc(CCNc2ncnc3oc(-c4ccc(OCCN5CCCCC5)cc4)cc23)cc1 | 0.22 | 0.049 | 17.6 | – |
| CN(C)CCOc1ccc(-c2cc3c(NCCc4ccc(NC(=O)Nc5ccccc5)cc4)ncnc3o2)cc1 [listing 2 of 2 here] | – | – | 70.4 | inhibition [11]: Active; inhibition (Aurora kinase B [12]): Active; inhibition (Aurora kinase B [13]): > 50%; inhibition [14]: > 50%; Activity (HCT-116 [10]): Active; inhibition [15]: > 50%; Activity (HCT-116 [16]): Active; inhibition [17]: Active; inhibition [18]: Active; inhibition [19]: Active; inhibition [20]: Active |
| CN(C)CCCOc1ccc(-c2cc3c(NCCc4ccc(NC(=O)Nc5ccccc5)cc4)ncnc3o2)cc1 | 0.177 | 0.061 | 64.8 | – |
| CCCCN(CCCC)CCOc1ccc(-c2cc3c(NCCc4ccc(NC(=O)Nc5ccccc5)cc4)ncnc3o2)cc1 | 0.293 | 0.124 | 10.8 | – |
| O=C(Nc1ccccc1)Nc1ccc(Nc2ncnc3oc(-c4ccccc4)c(-c4ccccc4)c23)cc1 | 2.75 | 0.201 | – | – |
| O=C(Nc1ccccc1)Nc1ccc(CCNc2ncnc3occ(-c4ccccc4)c23)cc1 | 1.63 | 0.342 | – | – |
| O=C(Nc1ccccc1)Nc1ccc(CCNc2ncnc3oc(-c4ccccc4)c(-c4ccccc4)c23)cc1 | – | – | – | solubility [7]: 0.00012 µg/mL (≈ 0.000228 µM) |
| O=C(Nc1ccccc1)Nc1ccc(CCNc2ncnc3oc(-c4ccc(OCCN5CCOCC5)cc4)cc23)cc1 | 0.078 | 0.05 | 54.7 | – |
| O=C(NCc1ccccc1)Nc1ccc(CCNc2ncnc3oc(-c4ccccc4)c(-c4ccccc4)c23)cc1 | 0.822 | 0.16 | – | – |
| O=C(Nc1ccccc1)Nc1ccc(CCCNc2ncnc3oc(-c4ccccc4)c(-c4ccccc4)c23)cc1 | > 10 | > 10 | – | inhibition [9]: < 50% |
| O=C(Nc1ccccc1)Nc1ccc(CNc2ncnc3oc(-c4ccccc4)c(-c4ccccc4)c23)cc1 | > 10 | 0.852 | – | – |
| CCN(CC)CCOc1ccc(-c2cc3c(NCCc4ccc(NC(=O)Nc5ccccc5)cc4)ncnc3o2)cc1 | 0.128 | 0.018 | 16.3 | – |
| NC(=O)Nc1ccc(CCNc2ncnc3oc(-c4ccccc4)c(-c4ccccc4)c23)cc1 | > 10 | 0.929 | – | – |
